# Wee1 stabilizer = blocks degradation of human Wee1 kinase. P30291. HeLa Luc-Wee1K328M stability, luciferase luminescence; 100% = proteasome inhibitor MG132 effect. reporter increase, % at 5 µM. hit rate 1.2% among 220,000. AID 1321;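 active means activation above the mean of all tested compounds plus 3 SD, set per screening run, cut at about 8.8% in these data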;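 further: cells exposed to compound for 20 h before luminescence read; 0% = DMSO alone and 100% = MG132 at 30 µM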
# Arbovirus inh = blocks arbovirus infection | inhibition, % at 10 µM | hit rate 0.37% among 200,000 | AID 1251 | arbovirus infection cell-based antiviral screen; in the data active means inhibition above about 30%
# CHOP inh = CHOP inhibition in unfolded protein response; CHO-K1 CHOP-promoter luciferase, tunicamycin-induced, 15-18 h; inhibition, % at 10 µM; hit rate 3.8% among 220,000; AID 2732;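 active means compounds that reduced the stress-induced luciferase reporter signal by more than about 70% of percent inhibition, limit read from the data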;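 further: 0% = tunicamycin plus vehicle and 100% = wells without tunicamycin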
# PKD1 inh = inhibitors of human PKD1 kinase. Q15139. PKD1 kinase fluorescence polarization assay. inhibition, % (test concentration not listed). hit rate 0.056% among 200,000. AID 797
# Lmaj promast = inhibitors of Leishmania major promastigote growth | AID 1063 | Leishmania major promastigotes, resazurin fluorescence viability | inhibition, % at 10 µM | hit rate 9% among 200,000;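 further: promastigotes grown with compound for 44 hours at 28 °C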
# Rad51 HR inh = Rad51 (human) homologous recombination inhibition; Q06609; hRad51 DNA strand exchange, fluorescence dequenching; inhibition, % at 10 µM; hit rate 0.085% among 200,000; AID 1385;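 active means inhibition above 40% at the single screening dose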;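 further: 0% = DMSO control wells and 100% = blanks with heterologous ssDNA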
# Target sequence (Q06609 whole entry, looked up): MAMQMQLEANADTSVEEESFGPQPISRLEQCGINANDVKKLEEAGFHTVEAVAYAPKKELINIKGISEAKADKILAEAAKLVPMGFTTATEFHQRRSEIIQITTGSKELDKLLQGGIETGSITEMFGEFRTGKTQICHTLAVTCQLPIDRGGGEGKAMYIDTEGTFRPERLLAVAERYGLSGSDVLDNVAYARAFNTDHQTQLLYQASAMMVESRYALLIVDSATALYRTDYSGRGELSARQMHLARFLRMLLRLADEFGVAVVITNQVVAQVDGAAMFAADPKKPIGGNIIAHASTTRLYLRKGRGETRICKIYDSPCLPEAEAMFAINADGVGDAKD
#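 System: human Rad51 nucleoprotein filaments preassembled on unlabelled ssDNA. Reagent: labelled 47-mer dsDNA for strand exchange. Schedule: 30-min compound preincubation and 15-min exchange, both room temperature. Measured by: FRET fluorescence dequenching, excitation 485 nm, emission 520 nm. Read-out: Fluorescence-based percent inhibition, control- and blank-normalised. Benchmarks: plate controls and plate blanks.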
# * marks the source's active call; other numbers are inactive results; nt = no result given. A selection: hits, their analogues and other compounds. The true share with any hit is near 12%. Unless noted, no stated cut-off is given here; in the data, active means inhibition above about 50%; inactive means the rest.
SMILES,Wee1 stabilizer,Arbovirus inh,CHOP inh,PKD1 inh,Lmaj promast,Rad51 HR inh
CC1CCN(CCCNC(=O)c2ccc(CSCc3cccc(Cl)c3)o2)CC1,2,-8,23,4,100*,5
S=C(Nc1ccccc1Cl)N(Cc1ccccc1)Cc1cccnc1,0,1,22,-1,91*,-4
COC(=O)C(C(C)=O)C1=C/C(=N\S(=O)(=O)c2ccc(C)cc2)c2ccccc2C1=O (configuration not stated),1,-5,28,-6,48,-21
Cn1c(NCCCN2CCOCC2)nc2c1c(=O)n(Cc1ccc(Cl)c(Cl)c1)c(=O)n2C,1,-35,39,-1,99*,2
COCCNC(=O)/C(C#N)=C/c1ccc(C)o1,3,4,1,-1,-5,3
CCN(C(=O)COC(=O)c1cccc(NS(=O)(=O)c2ccc(F)c(F)c2)c1)C1CCS(=O)(=O)C1 (configuration not stated),-1,5,9,-2,3,12
O=C(COC(=O)c1ccccc1C(=O)c1ccc(Cl)c([N+](=O)[O-])c1)NC1CCCCCC1,3,-31,93*,6,-3,5
Cc1cc(CN(C)Cc2ccc(OCC(O)CN(C)Cc3ccccc3)cc2)on1 (configuration not stated),-1,-6,-8,5,88*,nt
CSc1cccc(NC(=S)N(Cc2ccc(C)cc2)Cc2ccccn2)c1,-2,-7,19,5,97*,2
CCOc1ccc(CCNC(=O)CSc2cc(=O)n(CC)c3ccccc23)cc1OCC,-1,-3,29,-7,3,8
NC(=O)/C(=C\c1cccnc1)NC(=O)c1ccccc1,1,7,-10,-8,-1,11
CC(=O)c1ccc(NC(=O)N2C3CCC2CC(O)(c2cccnc2)C3)cc1 (configuration not stated),4,3,8,7,-2,2
C=CCN1C(=O)CSc2ccc(C(=O)NCc3ccco3)cc21,1,3,11,5,0,2
COc1cccc(Cl)c1NC(=O)N1CCc2c([nH]c3ccccc23)C1C(F)(F)F (configuration not stated),7,nt,-54,nt,nt,13
CCOC(=O)c1ccc(NC(=O)CSCc2ccco2)cc1,0,2,-9,0,89*,-2
c1ccc2c(c1)CCN(c1nc3ccccc3n3cnnc13)C2,-1,9,70*,-7,0,-5
CC(=O)Nc1nonc1NC(=O)COc1ccccc1,-2,-4,-2,-2,-4,nt
O=S(=O)(c1ccc(-c2csc(=Nc3ccccc3)n2CCCN2CCOCC2)cc1)N1CCOCC1,4,13,39,-2,94*,1
CCn1c(C)c(CS(=O)(=O)c2ccccc2)[nH]c1=O,0,1,-32,-5,-1,1
COc1ccccc1CNC(=O)C(C)Sc1ccc(C)cc1 (configuration not stated),1,-2,24,-3,5,28
Cc1nn(CC(=O)OCC(=O)Nc2c(C(C)C)cccc2C(C)C)c(C)c1[N+](=O)[O-],0,2,16,-1,51*,-3
Nc1nnc(Cc2ccc(Cl)cc2Cl)s1,3,1,8,-1,-4,-3
CC(O)CNCCCOc1ccc(Cl)cc1C(C)(C)C (configuration not stated),0,-31,15,0,72*,14
Cc1ccc(S(=O)(=O)Nc2ccc(C(=O)Nc3ccncc3)cc2)cc1,-1,-1,15,-2,45,14
CCOC(=O)COc1ccc(S(=O)(=O)NCc2ccncc2)cc1,-1,5,58,-7,-5,-1
SMILES,Wee1 stabilizer,Arbovirus inh,CHOP inh,PKD1 inh,Lmaj promast,Rad51 HR inh
CC(C)n1nc(C(=O)Nc2ccccc2N2CCOCC2)c2ccccc2c1=O,3,-10,25,-8,87*,-4
CCOC(=O)C1(C(=O)OCC)CC1c1ccccc1 (configuration not stated),-2,6,24,5,-4,58*
CC(C)(C)NC(=O)NC(=O)CSc1n[nH]c(-c2ccccc2Br)n1,0,12,13,-1,1,3
COc1ccc(/C=C/C(=O)NC2CCCCCCC2)cc1S(=O)(=O)N1CCOCC1,6,-25,14,-8,88*,3
CN1CCN(C(=S)Nc2ccc(Cl)c(Cl)c2)CC1,3,12,-16,1,67*,-2
c1cc2c(cc1C1=NNC(=NC3CC3)SC1)OCCO2,-6,-10,98*,5,-2,-3
NNC(=O)CN1C(c2cccc(Cl)c2)=Nc2ccc(Br)cc2C1c1ccccc1 (configuration not stated),1,-10,57,-2,-2,1
Cc1occc1C(=O)Nc1nnc(-c2cccs2)s1,5,-7,81*,-2,-5,11
O=C(CSc1nnc(-c2ccncc2)n1-c1ccc(Cl)cc1)NCc1cccs1,6,10,-74,-6,2,-14
